In the library only some 1.5% were active in any assay of this set; here they are far more common.
EBI2 antag: antagonists of human EBI2 receptor. P32249. EBI2 beta-arrestin recruitment, luminescence, 7a,25-OHC stimulated. inhibition, % at 5 µM. 360,000 compounds, 0.81% hits. AID 651636; in the data active = inhibition above about 38%;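 note: enzyme fragment complementation signal reports receptor beta-arrestin coupling in cells; 0% = agonist plus DMSO wells and 100% = wells without agonist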
Target sequence (P32249 whole entry, looked up, the tested form may be a part): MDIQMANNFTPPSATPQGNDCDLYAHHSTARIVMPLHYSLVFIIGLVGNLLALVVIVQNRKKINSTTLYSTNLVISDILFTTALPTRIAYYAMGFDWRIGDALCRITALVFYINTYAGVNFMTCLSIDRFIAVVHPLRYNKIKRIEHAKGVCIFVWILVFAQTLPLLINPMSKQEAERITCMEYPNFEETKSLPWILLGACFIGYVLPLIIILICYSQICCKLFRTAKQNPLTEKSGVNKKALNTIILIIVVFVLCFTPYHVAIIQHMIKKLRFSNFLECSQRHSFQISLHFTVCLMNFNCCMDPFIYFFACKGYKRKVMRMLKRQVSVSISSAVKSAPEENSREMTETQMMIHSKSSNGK
CXCR6 block: inhibitors of human CXCR6 receptor. O00574. CHO-K1 PathHunter CXCR6 beta-arrestin, luminescence. inhibition, % at 20 µM. 360,000 compounds, 0.36% hits; in the data active = inhibition above about 34%, passing the limit was not always enough;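 note: antagonist mode with CXCL16 agonist at 10 nM final; 0% = 10 nM CXCL16 with DMSO and 100% = unstimulated wells without agonist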
Target sequence (O00574 whole entry, looked up): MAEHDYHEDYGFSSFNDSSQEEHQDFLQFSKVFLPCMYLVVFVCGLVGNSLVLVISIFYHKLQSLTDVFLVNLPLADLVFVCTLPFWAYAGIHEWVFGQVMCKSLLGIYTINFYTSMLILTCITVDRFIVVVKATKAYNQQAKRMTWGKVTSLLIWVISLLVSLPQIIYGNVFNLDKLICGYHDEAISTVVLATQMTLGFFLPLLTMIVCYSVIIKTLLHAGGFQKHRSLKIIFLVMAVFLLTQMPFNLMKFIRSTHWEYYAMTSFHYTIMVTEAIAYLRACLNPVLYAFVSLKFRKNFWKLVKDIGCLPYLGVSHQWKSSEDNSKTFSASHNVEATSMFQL
APJ agonist: activates the human apelin receptor APJ | AID 2520 | 330,000 compounds, 0.11% hits | CHO-K1 APJ PathHunter beta-arrestin, luminescence; 0% DMSO wells, 100% apelin | activation, % at 20 µM | P35414;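 active = activation more than six SD over the plate average, tested at 20 µM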;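 note: 0% = DMSO alone and 100% = apelin-13 at 10 nM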
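Test system: CHO-K1 APJ beta-arrestin complementation cell line | Compound: Single test compound dose, 20 µM final, 1% DMSO | Incubation: Compound 90 min 25 °C, reagent 1 h | Measured by: beta-gal luminescence | Read-out basis: APJ–arrestin association signal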
APJ antagonist: antagonists of human APJ apelin receptor; AID 2521; CHO-K1 APJ beta-arrestin complementation, luminescence; P35414; inhibition, % at 20 µM; 330,000 compounds, 0.32% hits;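 active = inhibition above about 40% at 20 µM, limit read from the data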;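 note: cells challenged with 10 nM apelin-13 agonist together with compound; plate controls were apelin-13 plus DMSO wells for no effect and DMSO wells lacking apelin-13 for full effect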
CCR6 antag: CCR6 (human) receptor antagonism | 340,000 compounds, 0.49% hits | CHO-K1 CCR6 PathHunter beta-arrestin, luminescence, CCL20-stimulated | inhibition, % at 20 µM | P51684;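 active = compounds whose inhibition of the agonist-driven luminescence signal at 20 µM reaches about 50%, limit read from the data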;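 note: cells stimulated with CCL20 at 14 nM final; plate controls were DMSO with CCL20 for no effect and DMSO without agonist for full effect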
EBI2 antag conf: EBI2 (human) antagonism, single concentration confirmation; shares compounds with EBI2 antag; EBI2 beta-arrestin luminescence, 7a,25-OHC antagonism; inhibition, % at 5 µM; 2,400 compounds, 29% hits;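 active = inhibition of at least 50%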
EBI2 ag: EBI2 agonism counter-screen; shares compounds with EBI2 antag; EBI2-expressing cells, agonist mode, luminescence, 60 min; 0% vehicle, 100% 7α,25-dihydroxycholesterol control; activation, % at 5 µM; 2,400 tested, under 10 active; AID 652000;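 active = activation of at least 50%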
bGal cs: beta-galactosidase inhibition counter-screen. 2,400 compounds, 1% hits. inhibition, % at 5 µM. purified beta-galactosidase, luminescent Galacton Star, 15 min. shares compounds with EBI2 antag. AID 652176;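 active = replicate-average signal at least 3 plate SD below neutral wells, shown as high inhibition, flagging enzyme-inhibiting false positives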;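 note: 0% = DMSO wells with enzyme and 100% = wells lacking enzyme; higher means stronger loss of beta-gal luminescence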
* = called active by the depositor; . = no result shown.

SMILES	EBI2 antag	CXCR6 block	APJ agonist	APJ antagonist	CCR6 antag	EBI2 antag conf	EBI2 ag	bGal cs
COc1ccc(C)cc1NC(=O)c1ccccc1NS(=O)(=O)c1cccc2cccnc12	-2.3	-1.7	-3.4	9.4	-5.2	.	.	.
COc1ccc(N2CCN(C(=O)COc3ccc(Cl)cc3Cl)CC2)cc1	51.3*	-8.8	-3.5	20.7	2.7	21.4	-1.8	-9.7
CCc1ccc(C2CC(=O)N(c3cccc(F)c3)C3=C2C(=O)OC3)cc1 (configuration not stated)	11.3	-0.5	-2.5	2.8	9.0	.	.	.
COc1ccc(OCc2nc3c4c(ncn3n2)-c2ccccc2CC42CCCC2)cc1	55.4*	-2.1	-1.9	-21.3	17.7	18.6	2.6	5.7
O=C(/C=C/c1ccc(Cl)cc1)N1CCN(c2ccccn2)CC1	93.1*	4.5	0.9	9.0	20.0	80.5*	-1.5	-8.1
CCOc1ccc(NC(=S)Nc2cc(OC)c(Cl)cc2OC)cc1	65.0*	4.9	-2.5	9.1	13.4	18.7	-1.8	-4.2
O=C(CSc1ccc(Br)cc1)N1CCOCC1	11.9	0.7	1.4	3.9	-0.3	.	.	.
COc1ccc(N2CCN(C(=O)NC3CC(=O)N(c4ccc(OC)cc4)C3)CC2)cc1 (configuration not stated)	46.0*	2.0	-5.7	-1.3	2.8	18.9	-0.8	3.7
COc1ccc(/C=C/C(=O)NCC(=O)N/N=C/c2cccnc2)cc1	12.4	-2.7	-1.2	-0.1	-13.1	.	.	.
O=C(c1ccc(F)cc1)N1CCN(Cc2ccccc2)CC1	8.7	-3.6	-1.0	-1.3	-0.6	.	.	.
Cc1ccc(-n2c(SCC(=O)N3CCN(c4ccccn4)CC3)nnc2N2CCCC2)cc1	-9.4	-8.8	-2.8	1.0	18.4	.	.	.
C=CCC(O)(CC=C)CNC(=O)C1CCC(=O)N(CCCc2ccccc2)C1 (configuration not stated)	-6.6	-2.5	-5.0	-15.6	-4.0	.	.	.
Cc1ccc(NCCNc2ccc(C)cc2)cc1	47.4*	1.9	3.2	10.1	-3.0	58.0*	2.6	-0.1
CCOc1ccc(NC(=S)Nc2ccc(C)c([N+](=O)[O-])c2)cc1	64.8*	0.0	-3.8	5.7	-2.0	65.8*	1.4	8.4
Cn1ncc(Br)c1C(=O)NC1CCCCCC1	1.6	-0.4	-5.8	11.8	-1.3	.	.	.
COc1ccc([C@H]2CC(=O)C=C(c3ccc(OC(F)(F)F)cc3)C2)cc1	67.8*	1.8	-2.2	14.9	13.6	40.4	-1.2	-8.6
CC1=NN(c2ccc(Cl)cc2)C(=O)C1C(c1ccccc1O)c1c(C)[nH]n(-c2ccc(Cl)cc2)c1=O (configuration not stated)	64.7*	25.0	0.2	3.1	-3.0	34.5	0.7	-6.5
Cc1cc(Br)ccc1OCC(=O)NNC(=O)Cc1ccccc1	46.5*	-7.9	2.1	14.9	21.7	25.2	1.4	2.8
CCc1ccc(C(C)NC(=O)/C=C/c2ccc(Br)cc2)cc1 (configuration not stated)	61.4*	3.8	1.0	-32.9	5.6	27.0	0.0	-14.0
Cc1ccc(-c2noc(CN(C)C(=O)c3ccc(Br)o3)n2)cc1	-12.2	1.6	-3.8	-46.7	8.0	.	.	.
Oc1cccc(-c2nc3c4c(ncn3n2)-c2ccccc2CC42CCCC2)c1	46.7*	-7.6	-0.4	-18.7	-8.2	30.7	2.1	9.0
CCOC(=O)C1(CCOc2ccccc2)CCN(C(=O)c2ccc(-n3cccn3)cc2)CC1	88.3*	-0.9	1.3	-1.1	13.3	68.3*	0.2	6.5
Cc1ccc(-n2c(SCC(=O)Nc3ccc(C(=O)O)cc3)nnc2-c2ccncc2)cc1	6.7	-1.4	-2.7	11.7	12.3	.	.	.
CC(=O)Nc1ccc(Nc2nc(C(F)(F)F)nc3c2nnn3Cc2ccccc2Cl)cc1	12.6	-5.9	4.9	-25.4	11.8	.	.	.
COc1cc(/C=C2/CCc3ccccc3C2=O)cc(OC)c1OC	1.8	-21.2	1.7	-6.6	8.9	.	.	.
SMILES	EBI2 antag	CXCR6 block	APJ agonist	APJ antagonist	CCR6 antag	EBI2 antag conf	EBI2 ag	bGal cs
COCCOC(=O)c1c(NC(=O)CN2CCOCC2)sc(C(N)=O)c1C	-8.7	-7.3	0.9	2.9	-1.0	.	.	.
CN1CCN(NC(=O)/C=C/c2ccc(Br)cc2)CC1	78.1*	2.1	4.9	5.9	1.7	47.6	-1.0	-9.4
O=[N+]([O-])c1ccc(NN=Cc2cc(Br)ccc2O)nc1	58.9*	32.2	.	.	66.7*	33.7	-0.7	13.1
COC(=O)c1cccc(NC(=O)c2cc3ccccc3o2)c1	44.3*	1.0	-3.5	10.7	19.2	32.4	-0.5	-2.0
Cc1cc2nc(-c3ccc(SCc4ccc(C#N)cc4)nc3)[nH]c2cc1C	56.1*	-5.9	8.6	-6.9	-5.5	40.5	0.2	-9.0
COc1ccc2c(c1)c1nc3ccccc3nc1n2Cc1ccc(OC(C)C)c(OC)c1	25.8	3.3	-4.7	4.0	17.2	.	.	.
Cc1cc(C)c(S(=O)(=O)N2CCN(C(=O)C3COc4ccccc4O3)CC2)c(C)c1 (configuration not stated)	88.3*	14.8	-1.6	15.0	14.6	70.8*	5.6	2.5
Cc1ccc(C(=O)N2CCN(Cc3ccc4c(c3)OCO4)CC2)cc1C	3.0	-7.5	0.4	2.0	14.1	.	.	.
CC(NC(=O)Oc1cccc2ccccc12)c1ccccc1 (configuration not stated)	-2.1	-3.5	.	.	4.4	.	.	.
O=C(/C=C/c1ccccc1F)N1CCN(c2ccccn2)CC1	44.8*	-9.9	-2.8	7.9	8.6	31.9	0.4	5.1
CCC(C(=O)N1CCC(C(N)=O)CC1)n1nc(C)n2c(cc3occc32)c1=O (configuration not stated)	4.1	2.4	-3.3	7.1	5.0	.	.	.
COc1ccccc1N(CC(=O)NCc1ccccc1)C(=O)CCC(=O)Nc1cc(C)ccn1	-13.1	-5.3	-2.1	-3.3	4.1	.	.	.
O=C(NC1CCCCCC1)c1ccc(=O)n(Cc2ccccc2)n1	46.4*	13.1	0.3	11.0	19.1	35.4	0.4	6.8
Cc1nc(N2CCCCC2)c2c(C)c(C(=O)Nc3cccc(C(F)(F)F)c3)sc2n1	53.2*	-11.5	4.0	-1.1	-33.5	24.6	2.1	5.6
CCOC(=O)N1CCN(C(=O)c2cc3cc(Cl)ccc3[nH]2)CC1	93.0*	-2.6	-1.2	-3.4	-1.6	73.5*	0.8	4.4
